Activity calls are given as the source filed them.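 How the source made its calls, unless noted: active means Her2 level under about 52% in both replicate screens, with viability over 70% of control (limit read from the data); inconclusive means Her2 under the limit in one screen only, or viability under 70%; inactive means Her2 level above the set limit.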
Columns and labels:
[1] = reducers of endogenous Her2 protein level, primary screen, SKBR3 breast tumor cells, AlphaScreen, ATP viability (AID 461); details: 18-24 h, measured here: SKBR3 viability, ATP luminescence, at 10 µM;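 on Her2 level: lower value means less Her2 protein in the cells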;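 on viability: percent of carrier control wells set as 100% viability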
[2] = molecular target: Receptor tyrosine-protein kinase erbB-2 (Homo sapiens) (UniProt P04626); experiment: as above; details: 18-24 h, at 10 µM, stronger effect = lower value
Receptor tyrosine-protein kinase erbB-2 (Homo sapiens), sequence (P04626 whole entry, looked up): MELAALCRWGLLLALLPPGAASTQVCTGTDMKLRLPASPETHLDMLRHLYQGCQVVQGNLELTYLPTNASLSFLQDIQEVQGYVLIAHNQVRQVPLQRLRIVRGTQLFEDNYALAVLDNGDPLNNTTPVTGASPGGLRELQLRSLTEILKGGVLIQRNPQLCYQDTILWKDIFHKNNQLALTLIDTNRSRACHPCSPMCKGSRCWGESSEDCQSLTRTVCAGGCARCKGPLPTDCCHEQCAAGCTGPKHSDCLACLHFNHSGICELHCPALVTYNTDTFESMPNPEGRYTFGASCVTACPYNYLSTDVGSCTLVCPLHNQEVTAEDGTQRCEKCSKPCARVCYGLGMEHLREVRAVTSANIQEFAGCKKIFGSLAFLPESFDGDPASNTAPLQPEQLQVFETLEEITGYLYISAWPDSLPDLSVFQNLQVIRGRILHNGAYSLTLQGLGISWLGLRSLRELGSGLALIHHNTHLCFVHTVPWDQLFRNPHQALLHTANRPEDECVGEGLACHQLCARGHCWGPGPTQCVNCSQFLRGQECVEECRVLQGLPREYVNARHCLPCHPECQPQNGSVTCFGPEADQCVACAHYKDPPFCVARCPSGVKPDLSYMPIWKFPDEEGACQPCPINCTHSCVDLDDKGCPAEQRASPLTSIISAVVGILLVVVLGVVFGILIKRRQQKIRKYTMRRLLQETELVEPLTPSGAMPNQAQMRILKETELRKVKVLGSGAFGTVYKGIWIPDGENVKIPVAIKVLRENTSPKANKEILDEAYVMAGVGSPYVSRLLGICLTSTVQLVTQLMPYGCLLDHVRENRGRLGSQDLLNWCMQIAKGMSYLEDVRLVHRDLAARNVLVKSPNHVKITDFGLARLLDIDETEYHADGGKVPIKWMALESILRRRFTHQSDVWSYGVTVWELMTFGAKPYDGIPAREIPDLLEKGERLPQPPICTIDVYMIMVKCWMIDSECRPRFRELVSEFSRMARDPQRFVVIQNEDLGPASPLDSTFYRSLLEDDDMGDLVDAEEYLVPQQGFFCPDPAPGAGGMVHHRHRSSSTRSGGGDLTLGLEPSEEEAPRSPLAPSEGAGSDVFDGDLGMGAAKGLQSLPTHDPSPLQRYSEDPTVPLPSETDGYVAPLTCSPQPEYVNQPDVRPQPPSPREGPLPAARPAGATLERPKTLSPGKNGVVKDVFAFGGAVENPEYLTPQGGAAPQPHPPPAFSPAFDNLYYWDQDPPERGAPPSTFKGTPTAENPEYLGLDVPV

[3] = SK-BR-3 cell growth inhibitors, pilot screen, 24 h, human (AID 572;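 active means viability at or below 10% of carrier control in both of two separate runs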;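 further: compound exposure lasted between 18 and 24 h rather than exactly 24 h; 100% = carrier-treated control wells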); details: SK-BR-3 viability, CellTiter-Glo luminescence, at 10 µM, stronger effect = lower value
[4] = HUVEC growth inhibition – cell-based, human, primary screen (AID 575;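 active means viability at or below 30% in both replicate assays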;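 further: 100% = median of untreated cell wells with 0.1% DMSO on each plate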); details: HUVEC proliferation, CellTiter-Glo luminescence, 72 h; at 10 µM; stronger effect = lower value
Outline: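 System: primary human umbilical vein endothelial cells; Quantity: 1250 endothelial cells in each well; Buffer or medium: supplemented EBM, 2% fetal bovine serum; Doses: one dose, 10 µM final, 0.1% DMSO; Incubation: 72 h compound incubation; Technique: ATP-based CellTiter-Glo luminescent read; Evaluation: percent of median DMSO-control luminescence; Controls: vehicle and MePR control wells.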

[5] = growth inhibitors of H69AR lung tumor, primary screen, human, duplicate replicates (AID 580;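 active means viability at or under a set limit in both replicates, limit being median viability minus 3 SD, cut at about 48% in these data, passing the limit was not always enough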;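 further: 100% = mean luminescence of untreated wells and 0% = no signal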); details: H69AR lung tumor cells viability, ATP luminescence, 72 h; at 10 µM; stronger effect = lower value
[6] = reversal of MRP1-mediated doxorubicin resistance, pilot screen, H69AR cells, doxorubicin co-treatment (AID 601;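 active means viability loss from added drug above about 55%, and viability with drug at most 40%, in both replicates, limit read from the data, passing the limit was not always enough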); details: CellTiter-Glo, 72 h, at 10 µM; for differential viability (reversal): stronger effect = higher value
[7] = 384-well plate pilot, post-Golgi transport modulator project, inhibition of yeast transport mutant growth (AID 636; in the data active means inhibition above about 31%); details: absorbance 615 nm, about 18 h, stronger effect = higher value
[8] = growth suppression of yeast trafficking mutant, preliminary HTS, modulators of trafficking downstream of Golgi apparatus project, 1536-format plate, OD 615 nm (AID 637; in the data active means inhibition above about 30%); details: yeast transport mutant growth, absorbance 615 nm, 18 h; stronger effect = higher value
[9] = H69AR cells + 2 uM doxorubicin, measured here: viability with 2 uM doxorubicin, stronger effect = lower value
[10] = H69AR cells, compound alone cytotoxicity

SMILES	viability [1]	Her2 level [2]	viability [3]	viability [4]	viability [5]	differential viability (reversal) ([6]; H69AR cells + 2 uM doxorubicin)	viability [6, 9]	viability [6, 10]	inhibition [7]	inhibition [8]
O=C(CN1CCC(n2nnc3cc(F)ccc32)CC1)Nc1ccc2c(c1)CCC2	93%	104% (inactive)	93% (inactive)	79.5% (inactive)	86.3% (inactive)	-5.55% (inactive)	91.8%	86.3%	-4.59% (inactive)	-3.5% (inactive)
CCCC(O)(CCN(C)C)c1ccc(OC)cc1 (stereo not given)	89%	79.5% (inactive)	89% (inactive)	98.5% (inactive)	88.3% (inactive)	4.26% (inactive)	84%	88.3%	-0.26% (inactive)	0.48% (inactive)
COCCn1c(SCC(=O)Nc2nnc(C)s2)nnc1-c1c[nH]c2ccccc12	104%	84% (inactive)	104% (inactive)	111% (inactive)	103% (inactive)	14.8% (inactive)	88.6%	103%	-1.71% (inactive)	-6% (inactive)
CCSc1nnc2c(n1)OC=Nc1ccc(Br)cc1-2	92.5%	86% (inactive)	92.5% (inactive)	79.3% (inactive)	99.7% (inactive)	12.9% (inactive)	86.7%	99.7%	-0.66% (inactive)	-4.67% (inactive)
COc1ccc2nc(C)cc(N3CCOCC3)c2c1	128%	101% (inactive)	128% (inactive)	101% (inactive)	93.1% (inactive)	-3.77% (inactive)	96.9%	93.1%	-3.68% (inactive)	9.67% (inactive)
Cc1oc(-c2ccc(Cl)cc2)nc1CS(=O)CC(=O)NCCCN(C)C1CCCCC1 (stereo not given)	91.5%	101% (inactive)	91.5% (inactive)	66.3% (inactive)	87.1% (inactive)	10.8% (inactive)	76.3%	87.1%	-2.99% (inactive)	5.56% (inactive)
CCc1nnc(NC(=O)C2CC(=O)N(Cc3ccco3)C2)s1 (stereo not given)	107%	95% (inactive)	107% (inactive)	111% (inactive)	98.4% (inactive)	4% (inactive)	94.4%	98.4%	-2.93% (inactive)	2.1% (inactive)
CC(NC(=O)Nc1nccs1)(C(F)(F)F)C(F)(F)F	102%	83.5% (inactive)	102% (inactive)	103% (inactive)	99.7% (inactive)	3.42% (inactive)	96.2%	99.7%	-7.26% (inactive)	-6.51% (inactive)
NCCN1CCN(CCN)CC1	106%	77% (inactive)	106% (inactive)	84.6% (inactive)	93.7% (inactive)	12.2% (inactive)	81.4%	93.7%	-3.87% (inactive)	2.38% (inactive)
O=C(CN1C(=O)c2ccccc2C1=O)NCC1COc2ccccc2O1 (stereo not given)	98%	110% (inactive)	98% (inactive)	95.1% (inactive)	102% (inactive)	5.31% (inactive)	97.1%	102%	2.11% (inactive)	12.5% (inactive)
O=c1c2c(nc3nc(CCc4ccccc4)[nH]n13)CCC2	112%	92% (inactive)	112% (inactive)	86.6% (inactive)	91% (inactive)	14% (inactive)	77%	91%	-6% (inactive)	0.16% (inactive)
O=C(CN1C(=O)C2CC=C(Cl)CC2C1=O)Nc1ccc(C(=O)O)cc1 (stereo not given)	127%	101% (inactive)	127% (inactive)	99.1% (inactive)	94.7% (inactive)	-0.64% (inactive)	95.4%	94.7%	-3.55% (inactive)	-0.16% (inactive)
COc1ccc2c(c1)n([O-])c1c([n+]2=O)CCC1	110%	91.5% (inactive)	110% (inactive)	109% (inactive)	100% (inactive)	-6% (inactive)	106%	100%	-1.18% (inactive)	-4.55% (inactive)
c1ccc(CCc2nc(-c3cccnc3)no2)cc1	86.5%	73% (inactive)	86.5% (inactive)	108% (inactive)	92.9% (inactive)	1.11% (inactive)	91.8%	92.9%	-4.27% (inactive)	1.31% (inactive)
CCC(=O)N1C(=O)CCN(C(C)=O)c2ccccc21	86.5%	106% (inactive)	86.5% (inactive)	100% (inactive)	103% (inactive)	-1.28% (inactive)	104%	103%	-4.67% (inactive)	0.32% (inactive)
O=C1OCc2cc(NC(=O)C3CCCO3)ccc21 (stereo not given)	92.5%	122% (inactive)	92.5% (inactive)	101% (inactive)	104% (inactive)	-0.78% (inactive)	105%	104%	1.84% (inactive)	-1.83% (inactive)

Source: PubChem BioAssay
